Reference: ChEMBL document CHEMBL3745677, “Discovery of 6-(4-{[5-Cyclopropyl-3-(2,6-dichlorophenyl)isoxazol-4-yl]methoxy}piperidin-1-yl)-1-methyl-1H-indole-3-carboxylic Acid: A Novel FXR Agonist for the Treatment of Dyslipidemia” (J Med Chem, 2015)

Key:
[1] = tested on: Mus musculus; experiment: Antidyslipidemic activity in western-diet fed mouse expressing LDL-receptor (-/-) assessed as decrease in very-low density lipoprotein level at 3 mg/kg qd for a week administered via gavage by FPLC analysis; type: functional; conditions: po
Procedure, shortened: (§1)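 LDLR null male mice, six per group, were dosed by gavage once daily for one week (vehicle 5% Solutol, 5% EtOH, 1% wt/v CMC; 5 mL/kg). Serum was collected by cardiac puncture on day 7 under CO2 anaesthesia. Pooled serum from each treatment group was fractionated by FPLC to quantify VLDL and LDL.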

[2] = tested on: Rattus norvegicus; experiment: Antidyslipidemic activity in ZDF rat assessed as LDL/IgHDL level at 10 mg/kg for 9 days by FPLC analysis (reference value: 17.8 mg/dL); type: functional, Zucker
[3] = tested on: Mus musculus; experiment: Antidyslipidemic activity in western-diet fed mouse expressing LDL-receptor (-/-) assessed as decrease in total cholesterol level at 1 mg/kg qd for a week administered via gavage […]; type: functional; conditions: po
Procedure, shortened: (§2)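 Male LDLR null mice, six per group, were gavaged once daily for one week with compound (in situ sodium salt) or vehicle (5% Solutol, 5% EtOH, 1% wt/v CMC) at 5 mL/kg. On day 7 they were bled by cardiac puncture under CO2 anaesthesia. Serum cholesterol and triglycerides were measured enzymatically on a clinical chemistry analyser (mean ± SD, n=6). ED50 was obtained by nonlinear regression.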

[4] = tested on: Mus musculus; experiment: Antidyslipidemic activity in western-diet fed mouse expressing LDL-receptor (-/-) assessed as decrease in triglyceride level at 1 mg/kg qd for a week administered via gavage by FPLC analysis; type: functional; conditions: po
[5] = Cmax in beagle dog at 3 mg/kg, po by LC-MS/MS analysis; type: ADME, organism-based, Canis lupus familiaris; parameters: dose 3 mg/kg, route oral; conditions: in vivo
Procedure, shortened: (§3)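 Sprague Dawley rats, Beagle dogs and Cynomolgus monkeys were dosed IV at 1 mg/kg (rat, dog) or 0.91 mpk (monkey) in 5% Solutol/5% EtOH in saline. Oral/nasogastric dosing was 3 mpk in 1.0% CMC/0.25% PS80/0.05% antifoam in purified water. Samples were processed to plasma and analysed by LC-MS/MS; values are mean ± SD, N=2-3.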

[6] = tested on: Rattus norvegicus; experiment: Antidyslipidemic activity in ZDF rat assessed as VLDL level at 10 mg/kg cotreated with 0.3 mg/kg rosiglitazone for 9 days by FPLC analysis (reference value: 35 mg/dL); type: functional, Zucker
[7] = Terminal half life in Sprague-Dawley rat at 1 mg/kg, iv by LC-MS/MS analysis; type: ADME, organism-based; conditions: in vivo, read-out: beta t1/2 (converted)
Procedure, shortened: (§4)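 Intravenous dose given in 5% Solutol / 5% EtOH in saline (1 mg/kg rat and dog, 0.91 mpk monkey). Plasma samples collected and analyzed by LC-MS/MS; parameters reported as mean ± SD, N=2-3.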

[8] = tested on: Mus musculus; experiment: Antidyslipidemic activity in western-diet fed mouse expressing LDL-receptor (-/-) assessed as decrease in total cholesterol level at 30 mg/kg qd for a week administered via gavage […]; type: functional; conditions: po; procedure, shortened: as §2
[9] = Clearance in Sprague-Dawley rat at 1 mg/kg, iv by LC-MS/MS analysis; type: ADME, organism-based; conditions: in vivo; procedure, shortened: as §3
[10] = tested on: Mus musculus; experiment: Antidyslipidemic activity in western-diet fed mouse expressing LDL-receptor (-/-) assessed as decrease in total cholesterol level at 10 mg/kg qd for a week administered via gavage […]; type: functional; conditions: po; procedure, shortened: as §2
[11] = AUC (0 to 24 hrs) in Sprague-Dawley rat at 1 mg/kg, iv by LC-MS/MS analysis; type: ADME, organism-based; parameters: dose 1 mg/kg, time < 24 hr, route intravenous; conditions: in vivo; procedure, shortened: as §3
[12] = Terminal half life in beagle dog at 1 mg/kg, iv by LC-MS/MS analysis; type: ADME, organism-based, Canis lupus familiaris; conditions: in vivo, read-out: beta t1/2 (converted); procedure, shortened: as §4
[13] = Cmax in cynomolgus monkey at 3 mg/kg, po by LC-MS/MS analysis; type: ADME, organism-based, Macaca fascicularis; parameters: dose 3 mg/kg, route oral; conditions: in vivo; procedure, shortened: as §3
[14] = tested on: Rattus norvegicus; experiment: Antidyslipidemic activity in ZDF rat assessed as HDL level at 10 mg/kg cotreated with 0.3 mg/kg rosiglitazone for 9 days by FPLC analysis (reference value: 48.3 mg/dL); type: functional, Zucker
[15] = tested on: Rattus norvegicus; experiment: Antidyslipidemic activity in ZDF rat assessed as VLDL level at 30 mg/kg for 9 days by FPLC analysis (reference value: 35 mg/dL); type: functional, Zucker
[16] = Terminal half life in cynomolgus monkey at 3 mg/kg, po by LC-MS/MS analysis; type: ADME, organism-based, Macaca fascicularis; conditions: in vivo, read-out: beta t1/2 (converted)
Procedure, shortened: (§5)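 Oral/nasogastric dosing at 3 mpk in 1.0% CMC/0.25% PS80/0.05% antifoam in purified water. Plasma samples collected and analyzed by LC-MS/MS; parameters reported as mean ± SD, N=2-3.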

[17] = tested on: Mus musculus; experiment: Antidyslipidemic activity in western-diet fed mouse expressing LDL-receptor (-/-) assessed as decrease in low density lipoprotein level at 30 mg/kg qd for a week administered via gavage by FPLC analysis; type: functional; conditions: po; procedure, shortened: as §1
[18] = Terminal half life in cynomolgus monkey at 0.91 mg/kg, iv by LC-MS/MS analysis; type: ADME, organism-based, Macaca fascicularis; conditions: in vivo, read-out: beta t1/2 (converted); procedure, shortened: as §4
[19] = Volume of distribution at steady state in beagle dog at 1 mg/kg, iv by LC-MS/MS analysis; type: ADME, organism-based, Canis lupus familiaris; conditions: in vivo, read-out: Vdss; procedure, shortened: as §4
[20] = Initial plasma concentration in beagle dog at 1 mg/kg, iv by LC-MS/MS analysis; type: ADME, organism-based, Canis lupus familiaris; procedure, shortened: as §4
[21] = Volume of distribution at steady state in cynomolgus monkey at 0.91 mg/kg, iv by LC-MS/MS analysis; type: ADME, organism-based, Macaca fascicularis; conditions: in vivo, read-out: Vdss; procedure, shortened: as §4
[22] = Tmax in beagle dog at 3 mg/kg, po by LC-MS/MS analysis; type: ADME, organism-based, Canis lupus familiaris; conditions: in vivo; procedure, shortened: as §5
[23] = tested on: Mus musculus; experiment: Antidyslipidemic activity in western-diet fed mouse expressing LDL-receptor (-/-) assessed as decrease in low density lipoprotein level at 1 mg/kg qd for a week administered via gavage by FPLC analysis; type: functional; conditions: po; procedure, shortened: as §1
[24] = Volume of distribution at steady state in Sprague-Dawley rat at 1 mg/kg, iv by LC-MS/MS analysis; type: ADME, organism-based; conditions: in vivo, read-out: Vdss; procedure, shortened: as §4
[25] = Fraction unbound in human plasma; type: ADME, cell-free
[26] = tested on: Mus musculus; experiment: Antidyslipidemic activity in western-diet fed mouse expressing LDL-receptor (-/-) assessed as decrease in triglyceride level administered once daily for a week via gavage […]; type: functional; conditions: po; procedure, shortened: as §2
[27] = Terminal half life in beagle dog at 3 mg/kg, po by LC-MS/MS analysis; type: ADME, organism-based, Canis lupus familiaris; conditions: in vivo, read-out: beta t1/2 (converted); procedure, shortened: as §5
[28] = tested on: Rattus norvegicus; experiment: Antidyslipidemic activity in ZDF rat assessed as LDL/IgHDL level at 10 mg/kg cotreated with 0.3 mg/kg rosiglitazone for 9 days by FPLC analysis (reference value: 17.8 mg/dL); type: functional, Zucker
[29] = tested on: Mus musculus; experiment: Antidyslipidemic activity in western-diet fed mouse expressing LDL-receptor (-/-) assessed as decrease in low density lipoprotein level at 10 mg/kg qd for a week administered via gavage by FPLC analysis; type: functional; conditions: po; procedure, shortened: as §1
[30] = tested on: Rattus norvegicus; experiment: Antidyslipidemic activity in ZDF rat assessed as HDL level at 30 mg/kg for 9 days by FPLC analysis (reference value: 48.3 mg/dL); type: functional, Zucker

SMILES: Cn1cc(C(=O)O)c2ccc(N3CCC(OCc4c(-c5c(Cl)cccc5Cl)noc4C4CC4)CC3)cc21 [TERN-101]
- inhibition in vivo at 3 mg/kg [1]: 78%
- Activity [2]: 12.5 mg/dL
- inhibition in vivo at 1 mg/kg [3]: 37%
- inhibition in vivo at 1 mg/kg [4]: 25%
- Cmax [5]: 1240 ng/mL
- Activity [6]: 8.5 mg/dL
- half-life [7]: 2 h
- inhibition in vivo at 30 mg/kg [8]: 83%
- clearance [9]: 30 mL/min/kg
- inhibition in vivo at 10 mg/kg [10]: 80%
- AUC(0-t) at 24 h [11]: 577 ng·h/mL
- half-life [12]: 10 h
- Cmax [13]: 221 ng/mL
- Activity [14]: 95 mg/dL
- Activity [15]: 13.2 mg/dL
- half-life [16]: 9 h
- inhibition in vivo at 30 mg/kg [17]: 62%
- half-life [18]: 5 h
- Vd [19]: 2.48 L/kg
- C0 [20]: 1180 ng/mL
- Vd [21]: 0.597 L/kg
- Tmax [22]: 0.75 h
- inhibition in vivo at 1 mg/kg [23]: 1%
- Vd [24]: 1.24 L/kg
- fraction unbound [25]: 0.032
- ED50 [26]: 3.4 mg/kg
- half-life [27]: 7 h
- Activity [28]: 20.3 mg/dL
- inhibition in vivo at 10 mg/kg [29]: 50%
- Activity [30]: 94 mg/dL
